According to ChEMBL document CHEMBL2375313, “Synthesis, in vitro antitumor evaluation and DNA-binding study of novel tetrahydroquinolines and some derived tricyclic and tetracyclic ring systems” (Eur J Med Chem, 2013):

How the values were obtained:
Assay type in all cases: functional
[1] = tested on: HT-29; assay: Cytotoxicity against human HT-29 cells assessed as growth inhibition at 10 uM after 48 hrs by sulphorhodamine B assay; details: HT-29, 48 h, read-out: GI
Summary of the method: (§1)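 NCI-60 one-dose screen per the NCI Drug Evaluation Branch protocol. Cells given a single 10 µM concentration with 48 h continuous exposure. Growth estimated by sulphorhodamine B protein assay. Result expressed as percentage growth inhibition relative to untreated growth.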

[2] = tested on: ACHN; assay: Cytotoxicity against human ACHN cells assessed as growth inhibition at 10 uM after 48 hrs by sulphorhodamine B assay; details: read-out: GI; summary of the method: as §1
[3] = tested on: T47D; assay: Cytotoxicity against human T47D cells assessed as growth inhibition at 10 uM after 48 hrs by sulphorhodamine B assay; details: read-out: GI; summary of the method: as §1
[4] = tested on: SK-OV-3; assay: Cytotoxicity against human SKOV3 cells assessed as growth inhibition at 10 uM after 48 hrs by sulphorhodamine B assay; details: SK-OV-3, 48 h, read-out: GI; summary of the method: as §1
[5] = tested on: SK-MEL-5; assay: Cytotoxicity against human SK-MEL-5 cells assessed as growth inhibition at 10 uM after 48 hrs by sulphorhodamine B assay; details: SK-MEL-5, 48 h, read-out: GI; summary of the method: as §1
[6] = tested on: NCI-H522; assay: Cytotoxicity against human NCI-H522 cells assessed as growth inhibition at 10 uM after 48 hrs by sulphorhodamine B assay; details: NCI-H522, 48 h, read-out: GI; summary of the method: as §1
[7] = tested on: CAKI-1; assay: Cytotoxicity against human Caki1 cells assessed as growth inhibition at 10 uM after 48 hrs by sulphorhodamine B assay; details: CAKI-1, 48 h, read-out: GI; summary of the method: as §1
[8] = tested on: K562; assay: Cytotoxicity against human K562 cells assessed as growth inhibition at 10 uM after 48 hrs by sulphorhodamine B assay; details: K562, 48 h, read-out: GI; summary of the method: as §1
[9] = tested on: IGROV-1; assay: Cytotoxicity against human IGROV1 cells assessed as growth inhibition at 10 uM after 48 hrs by sulphorhodamine B assay; details: IGROV-1, 48 h, read-out: GI; summary of the method: as §1
[10] = tested on: LOX IMVI; assay: Cytotoxicity against human LOXIMVI cells assessed as growth inhibition at 10 uM after 48 hrs by sulphorhodamine B assay; details: read-out: GI; summary of the method: as §1
[11] = tested on: HL-60(TB); assay: Cytotoxicity against human HL-60(TB) cells assessed as growth inhibition at 10 uM after 48 hrs by sulphorhodamine B assay; details: HL-60, 48 h, read-out: GI
Summary of the method: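 NCI-60 one-dose primary screen run to the Drug Evaluation Branch protocol. Cells are exposed to a single 10 µM concentration for 48 h continuously, and growth is read by SRB protein assay. Data are reported as percent growth of treated cells, expressed as % growth inhibition.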

[12] = tested on: NCI/ADR-RES; assay: Cytotoxicity against human NCI/ADR-RES cells assessed as growth inhibition at 10 uM after 48 hrs by sulphorhodamine B assay; details: read-out: GI; summary of the method: as §1
[13] = tested on: RPMI-8226; assay: Cytotoxicity against human RPMI8226 cells assessed as growth inhibition at 10 uM after 48 hrs by sulphorhodamine B assay; details: RPMI-8226, 48 h, read-out: GI; summary of the method: as §1
[14] = tested on: SNB-75; assay: Cytotoxicity against human SNB75 cells assessed as growth inhibition at 10 uM after 48 hrs by sulphorhodamine B assay; details: SNB-75, 48 h, read-out: GI; summary of the method: as §1
[15] = tested on: UACC-62; assay: Cytotoxicity against human UACC62 cells assessed as growth inhibition at 10 uM after 48 hrs by sulphorhodamine B assay; details: UACC-62, 48 h, read-out: GI; summary of the method: as §1
[16] = tested on: OVCAR-5; assay: Cytotoxicity against human OVCAR5 cells assessed as growth inhibition at 10 uM after 48 hrs by sulphorhodamine B assay; details: OVCAR-5, 48 h, read-out: GI; summary of the method: as §1
[17] = tested on: NCI-H23; assay: Cytotoxicity against human NCI-H23 cells assessed as growth inhibition at 10 uM after 48 hrs by sulphorhodamine B assay; details: NCI-H23, 48 h, read-out: GI; summary of the method: as §1
[18] = tested on: OVCAR-4; assay: Cytotoxicity against human OVCAR4 cells assessed as growth inhibition at 10 uM after 48 hrs by sulphorhodamine B assay; details: OVCAR-4, 48 h, read-out: GI; summary of the method: as §1
[19] = tested on: SR; assay: Cytotoxicity against human SR cells assessed as growth inhibition at 10 uM after 48 hrs by sulphorhodamine B assay; details: read-out: GI; summary of the method: as §1
[20] = tested on: CCRF-CEM; assay: Cytotoxicity against human CCRF-CEM cells assessed as growth inhibition at 10 uM after 48 hrs by sulphorhodamine B assay; details: read-out: GI; summary of the method: as §1
[21] = tested on: M14; assay: Cytotoxicity against human M14 cells assessed as growth inhibition at 10 uM after 48 hrs by sulphorhodamine B assay; details: M14, 48 h, read-out: GI; summary of the method: as §1
[22] = tested on: SF-268; assay: Cytotoxicity against human SF268 cells assessed as growth inhibition at 10 uM after 48 hrs by sulphorhodamine B assay; details: SF-268, 48 h, read-out: GI; summary of the method: as §1
[23] = tested on: A549; assay: Cytotoxicity against human A549 cells assessed as growth inhibition at 10 uM after 48 hrs by sulphorhodamine B assay; details: A549, 48 h, read-out: GI; summary of the method: as §1
[24] = tested on: MDA-MB-468; assay: Cytotoxicity against human MDA-MB-468 cells assessed as growth inhibition at 10 uM after 48 hrs by sulphorhodamine B assay; details: MDA-MB-468, 48 h, read-out: GI; summary of the method: as §1
[25] = tested on: HCT-116; assay: Cytotoxicity against human HCT116 cells assessed as growth inhibition at 10 uM after 48 hrs by sulphorhodamine B assay; details: HCT-116, 48 h, read-out: GI; summary of the method: as §1
[26] = tested on: DU-145; assay: Cytotoxicity against human DU145 cells assessed as growth inhibition at 10 uM after 48 hrs by sulphorhodamine B assay; details: DU-145, 48 h, read-out: GI; summary of the method: as §1
[27] = tested on: MCF7; assay: Cytotoxicity against human MCF7 cells assessed as growth inhibition at 10 uM after 48 hrs by sulphorhodamine B assay; details: MCF7, 48 h, read-out: GI; summary of the method: as §1
[28] = tested on: MDA-MB-435; assay: Cytotoxicity against human MDA-MB-435 cells assessed as growth inhibition at 10 uM after 48 hrs by sulphorhodamine B assay; details: MDA-MB-435, 48 h, read-out: GI; summary of the method: as §1
[29] = tested on: MOLT-4; assay: Cytotoxicity against human MOLT4 cells assessed as growth inhibition at 10 uM after 48 hrs by sulphorhodamine B assay; details: MOLT-4, 48 h, read-out: GI; summary of the method: as §1
[30] = tested on: Hs-578T; assay: Cytotoxicity against human Hs578T cells assessed as growth inhibition at 10 uM after 48 hrs by sulphorhodamine B assay; details: read-out: GI; summary of the method: as §1
[31] = tested on: SF-295; assay: Cytotoxicity against human SF295 cells assessed as growth inhibition at 10 uM after 48 hrs by sulphorhodamine B assay; details: SF-295, 48 h, read-out: GI; summary of the method: as §1
[32] = tested on: SNB-19; assay: Cytotoxicity against human SNB19 cells assessed as growth inhibition at 10 uM after 48 hrs by sulphorhodamine B assay; details: SNB-19, 48 h, read-out: GI; summary of the method: as §1
[33] = tested on: RXF 393; assay: Cytotoxicity against human RXF393 cells assessed as growth inhibition at 10 uM after 48 hrs by sulphorhodamine B assay; details: RXF 393, 48 h, read-out: GI; summary of the method: as §1
[34] = tested on: SK-MEL-2; assay: Cytotoxicity against human SK-MEL-2 cells assessed as growth inhibition at 10 uM after 48 hrs by sulphorhodamine B assay; details: SK-MEL-2, 48 h, read-out: GI; summary of the method: as §1
[35] = tested on: U-251; assay: Cytotoxicity against human U251 cells assessed as growth inhibition at 10 uM after 48 hrs by sulphorhodamine B assay; details: U-251, 48 h, read-out: GI; summary of the method: as §1
[36] = tested on: HCT-15; assay: Cytotoxicity against human HCT15 cells assessed as growth inhibition at 10 uM after 48 hrs by sulphorhodamine B assay; details: HCT-15, 48 h, read-out: GI; summary of the method: as §1
[37] = tested on: A498; assay: Cytotoxicity against human A498 cells assessed as growth inhibition at 10 uM after 48 hrs by sulphorhodamine B assay; details: A498, 48 h, read-out: GI; summary of the method: as §1
[38] = tested on: PC-3; assay: Cytotoxicity against human PC3 cells assessed as growth inhibition at 10 uM after 48 hrs by sulphorhodamine B assay; details: PC-3, 48 h, read-out: GI; summary of the method: as §1
[39] = Cytotoxicity against human EKVX cells assessed as growth inhibition at 10 uM after 48 hrs by sulphorhodamine B assay; details: read-out: GI; summary of the method: as §1
[40] = tested on: UO-31; assay: Cytotoxicity against human UO31 cells assessed as growth inhibition at 10 uM after 48 hrs by sulphorhodamine B assay; details: UO-31, 48 h, read-out: GI; summary of the method: as §1

In the case of COc1ccc(-c2c3c(nc4ncn(N)c(=N)c24)C(C)CCC3)cc1 (stereo not given), the inhibition of growth at 10 µM [1] was < 10%, the inhibition of growth at 10 µM [2] was 14.5% and the inhibition of growth at 10 µM [3] was 18.1%. For the same compound, the inhibition of growth at 10 µM [4] was < 10%, the inhibition of growth at 10 µM [5] was < 10% and the inhibition of growth at 10 µM [6] was 26%. The inhibition of growth at 10 µM [7] was 10%, the inhibition of growth at 10 µM [8] was < 10% and the inhibition of growth at 10 µM [9] was < 10%. For the same compound, the inhibition of growth at 10 µM [10] was < 10%, the inhibition of growth at 10 µM [11] was < 10% and the inhibition of growth at 10 µM [12] was < 10%. For the same compound, the inhibition of growth at 10 µM [13] was < 10%, the inhibition of growth at 10 µM [14] was 14.3% and the inhibition of growth at 10 µM [15] was 24%. The inhibition of growth at 10 µM [16] was < 10%, the inhibition of growth at 10 µM [17] was 14.4% and the inhibition of growth at 10 µM [18] was 20%. The inhibition of growth at 10 µM [19] was < 10%, the inhibition of growth at 10 µM [20] was < 10% and the inhibition of growth at 10 µM [21] was < 10%. The inhibition of growth at 10 µM [22] was < 10%, the inhibition of growth at 10 µM [23] was < 10% and the inhibition of growth at 10 µM [24] was < 10%. For the same compound, the inhibition of growth at 10 µM [25] was 22.3%, the inhibition of growth at 10 µM [26] was < 10% and the inhibition of growth at 10 µM [27] was < 10%. The inhibition of growth at 10 µM [28] was 19%, the inhibition of growth at 10 µM [29] was < 10% and the inhibition of growth at 10 µM [30] was < 10%. For the same compound, the inhibition of growth at 10 µM [31] was < 10%, the inhibition of growth at 10 µM [32] was < 10% and the inhibition of growth at 10 µM [33] was < 10%. It also gave an inhibition of growth at 10 µM [34] of 11%, an inhibition of growth at 10 µM [35] of 16.7% and an inhibition of growth at 10 µM [36] of 25%. The inhibition of growth at 10 µM [37] was < 10%, the inhibition of growth at 10 µM [38] was < 10% and the inhibition of growth at 10 µM [39] was 21.5%. For the same compound, the inhibition of growth at 10 µM [40] was < 10%.
